Assay results as given in ChEMBL document CHEMBL4834438, “Synthesis and Biological Activity of Triterpene-Coumarin Conjugates” (J Nat Prod, 2021).
Calls of active or inactive are those of the source. The calls are words filed in the database; no cut-off is given here.

Tests used:
[1] = system: HepG2; experiment: Induction of apoptosis in human HepG2 cells assessed as necrotic cells at IC50 concentrations measured after 72 hrs by Annexin V-FITC/Propidium iodide staining based FACS cytometry analysis; format: functional
Outline: (§1)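 Seeding in 24-well plates was 5 × 10^4 B16–F10, 6 × 10^4 HT29 or 15 × 10^4 Hep G2 per well, followed by 24 h growth. Cells were treated in triplicate for 72 h at the respective IC50. Harvested cells went into HEPES binding buffer (pH 7.4, 140 mM NaCl, 2.5 mM CaCl2), with Annexin V-FITC added for 15 min at room temperature in the dark, then PI just before FACScan. About 10 × 10^3 cells were counted per sample. Results are mean ± SEM, relative to untreated control.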

[2] = system: B16-F10; experiment: Induction of mitochondrial membrane potential loss in mouse B16-F10 cells assessed as fluorescence intensity at IC50 concentration measured after 72 hrs by rhodamine 123 staining based FACScan flow cytometry; format: functional, cell-based
Outline: (§2)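 The medium was then renewed with dihydrorhodamine, which oxidizes to Rh123, for 1 h at 37 °C in 5% CO2. Cells were washed and resuspended in PBS, and fluorescence was read by FACScan (excitation 500, emission 536 nm). Three experiments, two replicates each, reported as mean ± SEM.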

[3] = system: HT-29; experiment: Cell cycle arrest in human HT-29 cells assessed as decrease in cells accumulation in S phase at IC50 concentrations measured after 72 hrs by Propidium iodide staining based FACS cytometry analysis; format: functional; design: scale not given: the % may be the effect or the level left
Outline: (§3)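 Cells were seeded in 24-well plates (5 × 10^4 B16–F10 or 6 × 10^4 HT29 per well) and grown 24 h in DMEM with 10% FCS and 2 mM glutamine at 37 °C, 5% CO2. They were then exposed 72 h at the cancer-line IC50, washed in PBS, trypsinized and taken up in TBS, then in Vindelov buffer (RNase, PI, pH 8). Cells were kept on ice and given extra PI before reading. About 10 × 10^3 cells were read per run by FACS at 488 nm. Three experiments, two replicates each, reported as mean ± SEM.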

[4] = system: B16-F10; experiment: Cell cycle arrest in mouse B16-F10 cells assessed as decrease in cells accumulation in S phase at IC50 concentrations measured after 72 hrs by Propidium iodide staining based FACS cytometry analysis; format: functional; design: scale not given: the % may be the effect or the level left; outline: as §3
[5] = system: B16-F10; experiment: Induction of apoptosis in mouse B16-F10 cells assessed as necrotic cells at IC50 concentrations measured after 72 hrs by Annexin V-FITC/Propidium iodide staining based FACS cytometry analysis; format: functional; outline: as §1
[6] = system: HT-29; experiment: Induction of apoptosis in human HT-29 cells assessed as necrotic cells at IC50 concentrations measured after 72 hrs by Annexin V-FITC/Propidium iodide staining based FACS cytometry analysis; format: functional; outline: as §1
[7] = system: HT-29; experiment: Induction of mitochondrial membrane potential loss in human HT-29 cells assessed as fluorescence intensity at IC50 concentration measured after 72 hrs by rhodamine 123 staining based FACScan flow cytometry; format: functional, cell-based; outline: as §2
[8] = system: HepG2; experiment: Induction of apoptosis in human HepG2 cells assessed as total apoptosis at IC50 concentrations measured after 72 hrs by Annexin V-FITC/Propidium iodide staining based FACS cytometry analysis; format: functional; outline: as §1
[9] = system: HT-29; experiment: Induction of apoptosis in human HT-29 cells assessed as total apoptosis at IC50 concentrations measured after 72 hrs by Annexin V-FITC/Propidium iodide staining based FACS cytometry analysis; format: functional; outline: as §1
[10] = system: HepG2; experiment: Induction of mitochondrial membrane potential loss in human HepG2 cells assessed as fluorescence intensity at IC50 concentration measured after 72 hrs by rhodamine 123 staining based FACScan flow cytometry; format: functional, cell-based; outline: as §2
[11] = system: B16-F10; experiment: Cell cycle arrest in mouse B16-F10 cells assessed as increase in cells accumulation in G0/G1 phase at IC50 concentrations measured after 72 hrs by Propidium iodide staining based FACS cytometry analysis; format: functional; outline: as §3
[12] = system: HT-29; experiment: Cell cycle arrest in human HT-29 cells assessed as increase in cells accumulation in G0/G1 phase at IC50 concentrations measured after 72 hrs by Propidium iodide staining based FACS cytometry analysis; format: functional; outline: as §3
[13] = system: B16-F10; experiment: Induction of apoptosis in mouse B16-F10 cells assessed as total apoptosis at IC50 concentrations measured after 72 hrs by Annexin V-FITC/Propidium iodide staining based FACS cytometry analysis; format: functional; outline: as §1

Row | Structure (SMILES) | Activity [1] | Activity [2] | Activity [3] | Activity [4] | Activity [5] | Activity [6] | Activity [7] | Activity [8] | Activity [9] | Activity [10] | Activity [11] | Activity [12] | Activity [13]
1 | CC1(C)CC[C@]2(C(=O)O)CC[C@]3(C)C(=CC[C@@H]4[C@@]5(C)C[C@@H](OC(=O)c6cc7ccccc7oc6=O)[C@H](OC(=O)c6cc7ccccc7oc6=O)C(C)(C)[C@@H]5CC[C@]43C)[C@@H]2C1 | 5% | inactive | 10% | 10% | 5% | 5% | inactive | 40% | 58% | Active |  |  | 
2 | CC1(C)CC[C@]2(C(=O)NCCCNC(=O)c3cc4ccccc4oc3=O)CC[C@]3(C)C(=CC[C@@H]4[C@@]5(C)C[C@@H](O)[C@H](O)C(C)(C)[C@@H]5CC[C@]43C)[C@@H]2C1 | 5% | inactive | 10% | 10% | 5% | 5% | inactive |  |  | Active | inactive | inactive | 
3 | CC1(C)CC[C@]2(C(=O)NCCCNC(=O)Cc3cc(=O)oc4cc(O)ccc34)CC[C@]3(C)C(=CC[C@@H]4[C@@]5(C)C[C@@H](O)[C@H](O)C(C)(C)[C@@H]5CC[C@]43C)[C@@H]2C1 | 5% | inactive | 10% | 10% | 5% | 5% | inactive | 40% |  | Active |  |  | 85%
4 | CC1(C)CC[C@]2(C(=O)NCCCNC(=O)/C=C/c3ccc(O)cc3)CC[C@]3(C)C(=CC[C@@H]4[C@@]5(C)C[C@@H](O)[C@H](O)C(C)(C)[C@@H]5CC[C@]43C)[C@@H]2C1 | 5% | inactive | 10% | 10% | 5% | 5% | inactive | 76% | 40% | Active |  |  | 40%
